Data reported in ChEMBL document CHEMBL1141663, “Synthesis and antibacterial activity of bis-[2-hydroxy-3-(1,7,8,9,10-pentamethyl-3,5-dioxo-4-aza-tricyclo[5.2.1.0(2,6)]dec-8-en-4-yloxy)-propyl]-dimethyl-ammonium chloride” (2008).
Calls of active or inactive are those of the source. The rule behind the calls is not given here.

Tests used:
Staphylococcus aureus [1] = test: Antibacterial activity against methicillin-susceptible Staphylococcus aureus 72/05 isolates after 18 hrs; format: functional
Procedure, shortened: (§1)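 Agar-dilution MIC on Mueller–Hinton II agar per CLSI guidelines. Aqueous test solutions were added to liquid agar to give two dilution series across 6.25–400 µg/mL. Solidified plates were spot-inoculated with 2 µL aliquots to a final inoculum of 10^4 […]. […] Strains were standard S. aureus strains or hospital patient isolates typed MSSA/MRSA.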

Staphylococcus aureus [2] = test: Antibacterial activity against methicillin-susceptible Staphylococcus aureus 98/06 isolates after 18 hrs; format: functional; procedure, shortened: as §1
Staphylococcus aureus [3] = test: Antibacterial activity against methicillin-susceptible Staphylococcus aureus 101/06 isolates after 18 hrs; format: functional; procedure, shortened: as §1
Staphylococcus aureus [4] = test: Antibacterial activity against methicillin-susceptible Staphylococcus aureus 102/06 isolates after 18 hrs; format: functional; procedure, shortened: as §1
Staphylococcus aureus [5] = test: Antibacterial activity against methicillin-susceptible Staphylococcus aureus 112/06 isolates after 18 hrs; format: functional; procedure, shortened: as §1
Staphylococcus aureus [6] = test: Antibacterial activity against methicillin-resistant Staphylococcus aureus 1/04 isolates after 18 hrs; format: functional; procedure, shortened: as §1
Staphylococcus aureus [7] = test: Antibacterial activity against methicillin-resistant Staphylococcus aureus 5/04 isolates after 18 hrs; format: functional; procedure, shortened: as §1
Staphylococcus aureus [8] = test: Antibacterial activity against methicillin-resistant Staphylococcus aureus 19/04 isolates after 18 hrs; format: functional; procedure, shortened: as §1
Staphylococcus aureus [9] = test: Antibacterial activity against methicillin-resistant Staphylococcus aureus 29/04 isolates after 18 hrs; format: functional; procedure, shortened: as §1
Staphylococcus aureus [10] = test: Antibacterial activity against methicillin-resistant Staphylococcus aureus 46/05 isolates after 18 hrs; format: functional; procedure, shortened: as §1
Staphylococcus aureus [11] = test: Antibacterial activity against methicillin-resistant Staphylococcus aureus 47/05 isolates after 18 hrs; format: functional; procedure, shortened: as §1
Staphylococcus aureus [12] = test: Antibacterial activity against methicillin-resistant Staphylococcus aureus 48/05 isolates after 18 hrs; format: functional; procedure, shortened: as §1
Staphylococcus aureus [13] = test: Antibacterial activity against methicillin-resistant Staphylococcus aureus 53/05 isolates after 18 hrs; format: functional; procedure, shortened: as §1
Staphylococcus aureus [14] = test: Antibacterial activity against methicillin-resistant Staphylococcus aureus 54/05 isolates after 18 hrs; format: functional; procedure, shortened: as §1
Staphylococcus aureus [15] = test: Antibacterial activity against methicillin-resistant Staphylococcus aureus 55/05 isolates after 18 hrs; format: functional; procedure, shortened: as §1
Staphylococcus aureus [16] = test: Antibacterial activity against methicillin-resistant Staphylococcus aureus 56/05 isolates after 18 hrs; format: functional; procedure, shortened: as §1
Staphylococcus aureus [17] = test: Antibacterial activity against methicillin-resistant Staphylococcus aureus 79/05 isolates after 18 hrs; format: functional; procedure, shortened: as §1
Staphylococcus aureus [18] = test: Antibacterial activity against methicillin-resistant Staphylococcus aureus 80/05 isolates after 18 hrs; format: functional; procedure, shortened: as §1
Staphylococcus aureus [19] = test: Antibacterial activity against methicillin-resistant Staphylococcus aureus 83/05 isolates after 18 hrs; format: functional; procedure, shortened: as §1
Staphylococcus aureus [20] = test: Antibacterial activity against methicillin-resistant Staphylococcus aureus 84/05 isolates after 18 hrs; format: functional; procedure, shortened: as §1
Staphylococcus aureus [21] = test: Antibacterial activity against methicillin-resistant Staphylococcus aureus 85/06 isolates after 18 hrs; format: functional; procedure, shortened: as §1
Staphylococcus aureus [22] = test: Antibacterial activity against methicillin-resistant Staphylococcus aureus 90/06 isolates after 18 hrs; format: functional; procedure, shortened: as §1
Staphylococcus aureus [23] = test: Antibacterial activity against Staphylococcus aureus ATCC 29213 at 400 ug/disk […] by disc-diffusion method; format: functional; conditions: read-out: IZ
Staphylococcus aureus [24] = test: Antibacterial activity against Staphylococcus aureus ATCC 6538P at 400 ug/disk after 24 to 48 hrs by disc-diffusion method; format: functional; conditions: read-out: IZ
Bacillus subtilis = test: Antibacterial activity against Bacillus subtilis ATCC 6633 at 400 ug/disk […] by disc-diffusion method; format: functional; conditions: read-out: IZ
Enterococcus hirae = test: Antibacterial activity against Enterococcus hirae ATCC 10541 at 400 ug/disk after 24 to 48 hrs by disc-diffusion method; format: functional; conditions: read-out: IZ
Pseudomonas aeruginosa [25] = test: Antibacterial activity against Pseudomonas aeruginosa NCTC 6749 at 400 ug/disk […] by disc-diffusion method; format: functional, organism-based
Pseudomonas aeruginosa [26] = test: Antibacterial activity against Pseudomonas aeruginosa ATCC 15442 at 400 ug/disk […] by disc-diffusion method; format: functional, organism-based
[27] = system: Bordetella bronchiseptica; test: Antibacterial activity against Bordetella bronchiseptica ATCC 4617 at 400 ug/disk […] by disc-diffusion method; format: functional; conditions: read-out: IZ
Candida albicans = test: Antimicrobial activity against Candida albicans ATCC 10231 at 400 ug/disk after 24 to 48 hrs by disc-diffusion method; format: functional; conditions: read-out: IZ
Procedure, shortened: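 Antifungal disc diffusion on YNB agar under CLSI guidelines. Sterile 10 mm filter-paper discs were loaded from aqueous solution with 100 or 400 µg of compound per disc. Plates were read after 24–48 h incubation at 30 °C.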

Staphylococcus aureus [28] = test: Antibacterial activity against methicillin-resistant Staphylococcus aureus 91/06 isolates after 18 hrs; format: functional; procedure, shortened: as §1
Staphylococcus aureus [29] = test: Antibacterial activity against methicillin-resistant Staphylococcus aureus 92/06 isolates after 18 hrs; format: functional; procedure, shortened: as §1
Staphylococcus aureus [30] = test: Antibacterial activity against methicillin-resistant Staphylococcus aureus 93/06 isolates after 18 hrs; format: functional; procedure, shortened: as §1

Which results are given for CC1=C(C)C2(C)C3C(=O)N(OCC(O)C[N+](C)(C)CC(O)CON4C(=O)C5C(C4=O)C4(C)C(C)=C(C)C5(C)C4C)C(=O)C3C1(C)C2C.[Cl-] (stereo not drawn)?
MIC (Staphylococcus aureus [1]): 50 µg/mL; MIC (Staphylococcus aureus [2]): 100 µg/mL; MIC (Staphylococcus aureus [3]): 50 µg/mL; MIC (Staphylococcus aureus [4]): 50 µg/mL; MIC (Staphylococcus aureus [5]): 50 µg/mL; MIC (Staphylococcus aureus [6]): 50 µg/mL; MIC (Staphylococcus aureus [7]): 200 µg/mL; MIC (Staphylococcus aureus [8]): 200 µg/mL; MIC (Staphylococcus aureus [9]): 200 µg/mL; MIC (Staphylococcus aureus [10]): 50 µg/mL; MIC (Staphylococcus aureus [11]): 50 µg/mL; MIC (Staphylococcus aureus [12]): 100 µg/mL; MIC (Staphylococcus aureus [13]): 50 µg/mL; MIC (Staphylococcus aureus [14]): 50 µg/mL; MIC (Staphylococcus aureus [15]): 100 µg/mL; MIC (Staphylococcus aureus [16]): 50 µg/mL; MIC (Staphylococcus aureus [17]): 200 µg/mL; MIC (Staphylococcus aureus [18]): 50 µg/mL; MIC (Staphylococcus aureus [19]): 50 µg/mL; MIC (Staphylococcus aureus [20]): 50 µg/mL; MIC (Staphylococcus aureus [21]): 100 µg/mL; MIC (Staphylococcus aureus [22]): 100 µg/mL; zone of inhibition at 400 µg/disc (Staphylococcus aureus [23]): 24 mm; zone of inhibition at 400 µg/disc (Staphylococcus aureus [24]): 23 mm; zone of inhibition at 400 µg/disc (Bacillus subtilis): 30 mm; zone of inhibition at 400 µg/disc (Enterococcus hirae): 18 mm; Activity (Pseudomonas aeruginosa [25]): inactive; Activity (Pseudomonas aeruginosa [26]): inactive; zone of inhibition at 400 µg/disc [27]: 21 mm; zone of inhibition at 400 µg/disc (Candida albicans): 14 mm; MIC (Staphylococcus aureus [28]): 100 µg/mL; MIC (Staphylococcus aureus [29]): 100 µg/mL; MIC (Staphylococcus aureus [30]): 25 µg/mL
